Most compounds without a hit are left out; they make up all but 1.9% or so of the library.
APP 5UTR inh: APP translation inhibition; SH-SY5Y APP 5'UTR-luciferase reporter, luminescence; inhibition, % at 2 µM; 190,000 compounds, 0.82% hits;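 active = inhibition above a set limit, derived from the sample mean plus 3 SD, cut at about 45% in these data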
697 NFkB inh: lowers PMA/ionomycin-induced NF-kB signal in 697 B cells | 697 B-cell NF-kB luciferase reporter, 16 h | inhibition, % at 4 µM | 330,000 compounds, 0.33% hits | AID 435022; in the data active = inhibition above about 35%
Lipid droplet: modulators of hepatic lipid droplet formation | AML12 mouse hepatocytes, oleate lipid droplets, BODIPY imaging | inhibition, % at 6.5 µM | 240,000 compounds, 0.4% hits | AID 1656;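 active = lipid droplet intensity inhibited by at least 50%, with more than 500 cells counted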
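Material: mouse AML12 hepatocyte cell line, fixed after treatment; Timing: compound with oleate, overnight; Technique: high-content imaging of BODIPY-stained droplets and DAPI nuclei; Probe or stimulus: oleate, 100 µM final; Dosing: compound at 6.5 µM only.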
Jurkat NFkB inh: inhibitors of the PMA/ionomycin-induced NF-kB reporter in Jurkat cells. PMA/ionomycin-induced NF-kB luciferase reporter, luminescence. AID 435003. 330,000 compounds, 0.53% hits. inhibition, % at 4 µM; in the data active = inhibition above about 50%
TAG inh: inhibitors of triacylglycerol accumulation; 230,000 compounds, 0.66% hits; AID 651582; inhibition, % at 12.5 µM; H9c2 cells, Nile Red lipid (TAG) fluorescence; cells loaded with 200 µM oleic acid;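 active = pattern-corrected inhibition of lipid staining of at least 50% with the nuclear-stain viability signal not falling by more than 50%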;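 also: 0% = DMSO wells and 100% = triacsin C control wells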
aSyn UTR inh: MLPCN primary screen, SNCA 5' untranslated region; alpha-synuclein 5'UTR reporter, inhibitor activity; inhibition, % (tested at 7.5 µM); 300,000 compounds, 0.82% hits; in the data active = inhibition above about 60%;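 also: H4 neuroglioblastoma cells stably carrying SNCA 5'UTR luciferase fusion; 0% = DMSO wells and 100% = positive control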
Jurkat NFkB conf: inhibitors of the PMA/ionomycin-induced NF-kB reporter in Jurkat cells, retest | shares compounds with Jurkat NFkB inh | Jurkat NF-kB luciferase, 16 h | inhibition, % at 4 µM | 2,700 compounds, 27% hits | AID 435020;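 active = inhibition reaching about 45% at 4 µM in either replicate, limit read from the data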;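 also: plate controls were PMA/ionomycin stimulated DMSO wells for no effect and unstimulated DMSO wells for full effect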
* hit, by the source's call; ? = inconclusive; . = not tested or not shown.

SMILES | APP 5UTR inh | 697 NFkB inh | Lipid droplet | Jurkat NFkB inh | TAG inh | aSyn UTR inh | Jurkat NFkB conf
CN1CCN(C2Cc3ccccc3Sc3cc(C(F)(F)F)ccc32)CC1 (stereo unspecified) | . | -8.9 | . | 0.1 | . | 28.2 | .
O=C(Nc1nc2cc3c(cc2s1)OCO3)C1CCCCC1 | . | -203.2 | -1.5 | -166.0 | 11.4 | -139.5 | -96.8
CCOC(=O)c1c(S(=O)(=O)NCCCc2ccco2)c(C)n(C)c1C | . | 6.2 | -21.8 | 7.5 | . | -19.4 | .
CCn1c2ccccc2c2cc(NC(=O)c3cc(OC)cc(OC)c3)ccc21 | 94.9* | 2.9 | ? | 59.8* | . | 100.7* | 41.5
C=C(C)C(=O)Nc1cccc(C2=NOC3(C2)C[C@@H](C(N)=O)N(C(=O)/C=C/C=C/C)C3)c1 (stereo partly specified) | . | -21.4 | -39.9 | 14.7 | -1.3 | 4.7 | .
C[C@@H]1CCC[C@]2(O[C@@H](CCO)C[C@@H](O)[C@@H]2O)O1 | . | 16.2 | . | 0.2 | -0.6 | -3.2 | .
CCCc1nnc(NC(=O)CCC(=O)NC2CCCC2)s1 | . | -20.9 | 2.2 | -6.4 | . | 12.6 | .
Cc1cc(N2C(=O)NC(=O)CC2C)c(C)cc1C(C)C (stereo unspecified) | -2.8 | -53.1 | -8.1 | 32.9 | . | -22.4 | .
Cc1nn(C)c(C)c1CN(Cc1nc(CCC(C)C)no1)C(C)C | 16.2 | 9.5 | -59.5 | 52.6* | -33.5 | 0.9 | 50.7*
CCOc1ccc(-c2ccc(SCC)nn2)cc1 | -167.4 | -236.7 | 0.1 | -223.7 | 6.0 | . | -88.0
CC(NS(=O)(=O)c1cccc(C(=O)NCc2ccncc2)c1)c1ccccc1 (stereo unspecified) | . | 13.1 | . | 5.3 | -3.3 | . | .
CCn1c(Cn2nnc(-c3ccccc3)n2)nnc1SCc1ccc(Cl)c(Cl)c1 | 0.9 | -42.6 | -21.9 | 1.1 | . | 13.8 | .
COc1cc2sc3ccc(-c4ccc(CN5CCOCC5)cc4)cc3c(=O)c2cc1OC | . | -99.3 | . | -8.5 | . | . | .
COc1ccc(-c2noc(CCC(=O)Nc3cccc(C(=O)NC4CC4)c3)n2)cc1OC | . | . | . | . | -5.7 | . | .
C(=N\NC1=Nc2cccc3cccc1c23)/c1ccccc1 | 31.1 | -180.9 | -0.8 | -167.4 | . | -255.7 | -111.5
CC/C(=N\NC(=O)c1csc(C)c1C)c1cccs1 | -79.6 | -156.8 | . | -156.6 | 5.3 | -181.8 | -29.4
COc1cccc(N2CCN(C(=O)c3ccc(CS(=O)c4ccc(C)cc4)o3)CC2)c1 (stereo unspecified) | . | 20.4 | -181.1 | 53.5* | . | 96.6* | 8.2
O=C(Nc1nc2ccc(Cl)cc2s1)C1CC1 | . | -232.8 | . | -36.6 | 7.2 | -150.4 | .
Cn1cccc1C(=O)C(=O)Nc1cccc(Cl)c1Cl | -34.9 | -184.9 | . | -150.8 | 7.1 | -147.6 | -64.2
CCSc1nnc([C@H](Cc2ccccc2)NC(=O)OC(C)(C)C)o1 | 14.1 | 4.1 | -7.9 | 13.1 | . | -7.8 | .
Cn1nnc(-c2ccc(OCc3ccccc3F)cc2)n1 | -138.3 | -173.9 | 2.2 | -169.4 | . | -54.1 | -88.5
O=C(CSc1nc(C(F)(F)F)cc(=O)[nH]1)Nc1nccs1 | . | -12.8 | . | 11.0 | 9.5 | 0.9 | .
OCC[C@H]1C[C@@H](O)[C@H](O)[C@@]2(Cc3ccccc3O2)O1 | . | 7.8 | . | 3.1 | 14.3 | . | .
CCOC(=O)c1[nH]c(C)c(C(=O)c2cc(F)ccc2F)c1C | 95.1* | 14.0 | -105.6 | 77.1* | . | 73.9* | 43.2
Cc1c(C(=O)N2CCc3ccccc3C2)sc2nc(-c3ccccc3)cn12 | -7.4 | 3.4 | -13.5 | 2.4 | . | -6.5 | .
SMILES | APP 5UTR inh | 697 NFkB inh | Lipid droplet | Jurkat NFkB inh | TAG inh | aSyn UTR inh | Jurkat NFkB conf
NC(N)=N/N=C/c1ccc(OCc2ccccc2Cl)cc1 | -3.8 | -36.5 | . | 63.3* | . | -53.8 | -14.7
CSc1cc(-c2ccccc2)n(C)c(=O)c1C#N | -2.8 | 6.2 | 3.6 | 12.6 | 5.5 | -1.9 | .
Cc1cc(C)c(C#N)c(SCc2nnc(-c3ccccc3[N+](=O)[O-])o2)n1 | -212.9 | -221.8 | -23.1 | -183.7 | 0.7 | 19.1 | -123.8
CC1Cc2ccccc2N1C(=O)COC(=O)c1ccc(O)cc1 (stereo unspecified) | . | 16.7 | 11.3 | 8.7 | 0.4 | 12.7 | .
Cc1ccn2c(NC3CCCC3)c(-c3ccccn3)nc2c1 | 1.4 | -49.3 | 0.5 | -18.0 | 40.1 | -46.8 | .
COc1cc(C2CC(=O)c3cnc(N4CCN(Cc5ccccc5)CC4)nc3C2)cc(OC)c1OC (stereo unspecified) | 6.5 | -73.2 | -10.2 | 58.5* | 27.7 | -10.2 | 16.1
CNC(=O)CSc1nc2cccnc2n1-c1ccc(F)cc1 | . | -1.8 | 37.7 | -7.0 | 3.7 | 52.6 | .
CCOc1cc(CNCCc2ccc(S(N)(=O)=O)cc2)ccc1OCc1ccc(Cl)cc1 | 17.8 | -11.8 | . | 54.1* | 67.5* | 97.5* | 8.7
CCN(Cc1nc2ccccc2c(=O)[nH]1)C(=O)COc1ccccc1Cc1ccccc1 | . | -1.1 | . | 0.8 | -7.3 | . | .
CCCNC(=O)C1(C)CCCN(Cc2ccc3ccccc3c2)C1 (stereo unspecified) | . | . | . | . | 2.4 | . | .
CCOc1ccc(S(=O)(=O)N2c3ccccc3CC2C)cc1 (stereo unspecified) | 93.7* | 10.0 | -166.5 | 70.9* | . | 92.6* | 50.7*
Cc1cc(C(C)(C)C)cc(C)c1C[n+]1ccc2ccccc2c1 | . | 19.5 | -91.5 | 77.1* | . | 7.4 | 50.7*
O=C1N(Cc2ccccc2)c2ccccc2OC1(F)F | . | . | . | . | 18.1 | . | .
C[C@H](NC(=O)c1nc[nH]c1C(=O)N1CCN(C(=O)OC(C)(C)C)CC1)C(=O)OC(C)(C)C | . | 3.4 | . | 0.5 | -13.1 | . | .
COc1c(O)c(O)c2oc(-c3ccccc3)cc(=O)c2c1OC | 12.7 | -2.4 | -8.0 | 2.9 | . | -5.9 | .
CCCCNc1cc(C)nc(NCc2ccccc2)n1 | -12.1 | -37.2 | . | 70.0* | -14.3 | -17.3 | 20.9
C=C(CC[C@@H](O)C(C)(C)O)[C@H]1CC[C@]2(C)[C@@H]1CCC1[C@@]3(C)CCC(=O)C(C)(C)C3CC[C@]12C (stereo partly specified) | . | -19.3 | . | 2.1 | 6.8 | . | .
CC(=O)Nc1nnc(CCS(=O)(=O)c2ccc(C)cc2)s1 | . | 8.3 | . | 7.3 | -2.9 | -7.6 | .
CCOCC(=O)Nc1c(C(=O)Nc2ccc3c(c2)OCCO3)oc2ccccc12 | -129.2 | -116.7 | 11.1 | -192.9 | 8.8 | -27.6 | -92.5
CC(C)(C)c1ccc(C(=O)N2CCC2(C)C(=O)Nc2ccc3nc[nH]c3c2)cc1 (stereo unspecified) | . | . | . | . | -29.9 | . | .
Cc1cc(Cl)c2oc(C(=O)N3CCN(c4ccncc4)CC3)c(C)c2c1 | . | -50.1 | -51.0 | 61.0* | -2.4 | 90.3* | 15.2
COC(=O)c1ccc(NC(=O)C(=O)c2c[nH]c3ccccc23)cc1 | . | -39.3 | -12.7 | -35.0 | . | -92.5 | .
CC(C)(C)N(Cc1ccccc1)C(=O)COC(=O)c1ccc([N+](=O)[O-])o1 | . | 20.5 | . | 5.8 | 6.3 | . | .
O=C(CSc1nc2ccccc2[nH]1)N1c2ccccc2Sc2ccccc21 | -11.0 | -41.4 | 6.6 | -5.9 | . | 5.7 | .
O=C1CC(c2cccnc2)c2cc3c(cc2N1)OCO3 (stereo unspecified) | 8.3 | -0.6 | 21.0 | 1.9 | -11.0 | 9.3 | .
C=CCn1c(SCC(=O)c2c(N)n(C)c(=O)n(C)c2=O)nnc1-c1ccoc1C | . | 7.2 | . | 2.5 | 8.2 | . | .

High-throughput results (PubChem)
